ChEMBL document CHEMBL1153860, “Design, synthesis and structure-activity relationships of antiproliferative 1,3-disubstituted urea derivatives” (Eur J Med Chem, 2009)

Assays:
KB = assay: Antiproliferative activity against human KB cells after 48 hrs by MTT assay; type: functional, cell-based
Procedure, shortened: (§1)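 Cells seeded at 7 × 10³/well and grown for 24 h. Exponentially growing cells were then exposed for 48 h to final concentrations of 0.1–100. MTT was added for 4 h, followed by 10% SDS in 0.01 N HCl at 37 °C for 18 h, and absorbance was read at 570 nm. Survival was expressed as % of untreated cells. IC50 was taken from six-well replicates in at least two independent experiments.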

[1] = Antiproliferative activity against human L02 cells after 48 hrs by MTT assay; type: cell-based; conditions: L02, 48 h; procedure, shortened: as §1

SMILES | IC50 (KB) [µM] | IC50 [1] [µM]
CN(C)C(=O)N(CCCN1CCOCC1)Cc1cc(Br)ccc1O | 9 | 86
CCOC(=O)N1CCC(N(Cc2ccc(O)cc2)C(=O)N(C)C)CC1 | 48.6 | –
CN(C)C(=O)N(Cc1ccco1)Cc1cc(Br)ccc1O | 32.8 | –
CN(C)C(=O)N(CCN1CCOCC1)Cc1cccc([N+](=O)[O-])c1 | 0.09 | 155
CN(C)C(=O)N(CCN1CCOCC1)Cc1ccc(O)cc1 | 4.25 | 81
CN(C)C(=O)N(CCCN1CCOCC1)Cc1cc(Cl)ccc1O | 1.75 | 81
CCOC(=O)N1CCC(N(Cc2cc([N+](=O)[O-])ccc2O)C(=O)N(C)C)CC1 | 24.2 | –
CN(C)C(=O)N(CCCN1CCOCC1)Cc1cc([N+](=O)[O-])ccc1O | 3.3 | 125
CN(C)C(=O)N(CCCN1CCOCC1)Cc1cccc([N+](=O)[O-])c1 | 0.17 | 134
CN(C)C(=O)N(CCN1CCOCC1)Cc1ccc([N+](=O)[O-])cc1 | 0.75 | 65
CN(C)C(=O)N(Cc1ccc([N+](=O)[O-])cc1)Cc1ccco1 | 17.5 | –
CCOC(=O)N1CCC(N(Cc2ccc([N+](=O)[O-])cc2)C(=O)N(C)C)CC1 | 16.4 | –
CN(C)C(=O)N(Cc1ccco1)Cc1cc(Cl)ccc1O | 49.5 | –
CN(C)C(=O)N(CCN1CCOCC1)Cc1cc(Cl)ccc1O | 2.24 | 82
CN(C)C(=O)N(CCN1CCOCC1)Cc1cc(Br)ccc1O | 7.3 | 21
CN(C)C(=O)N(Cc1cccc([N+](=O)[O-])c1)Cc1ccco1 | 23.8 | –
CCOC(=O)N1CCC(N(Cc2cccc([N+](=O)[O-])c2)C(=O)N(C)C)CC1 | 15.6 | –
CN(C)C(=O)N(CCCN1CCOCC1)Cc1ccc(O)cc1 | 2.88 | 109
CN(C)C(=O)N(Cc1ccc(O)cc1)Cc1ccco1 | 52.1 | –
CN(C)C(=O)N(Cc1ccco1)Cc1cc([N+](=O)[O-])ccc1O | 20.8 | –
CN(C)C(=O)N(CCN1CCOCC1)Cc1cc([N+](=O)[O-])ccc1O | 4.8 | 26
CCOC(=O)N1CCC(N(Cc2cc(Cl)ccc2O)C(=O)N(C)C)CC1 | 25.7 | –
CCOC(=O)N1CCC(N(Cc2cc(Br)ccc2O)C(=O)N(C)C)CC1 | 24.6 | –
CN(C)C(=O)N(CCCN1CCOCC1)Cc1ccc([N+](=O)[O-])cc1 | 0.52 | 85
COc1cc([C@@H]2c3cc4c(cc3[C@@H](O[C@@H]3O[C@@H]5CO[C@@H](C)O[C@H]5[C@H](O)[C@H]3O)[C@H]3COC(=O)[C@H]23)OCO4)cc(OC)c1O [ETOPOSIDE] | 0.42 | 13
